IC50 data for seven compounds are collected here from ChEMBL document CHEMBL4266037, “Discovery and Characterization of Cyclotides from Rinorea Species” (J Nat Prod, 2018).

The structures appear in SMILES notation. Positions of bridges follow the written chain, without caps; N, C: chain ends. Residues, ends and D or L forms follow the SMILES beside them. A value given as a limit tells only on which side of the number the result lay.

One test relates to Erythrocyte. As to the kind of experiment: Hemolytic activity against human RBC after 1 hr. It is filed as ADME, cell-based. The method, boiled down:
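Human red blood cells exposed to test peptides at 0.003–10 μM, with melittin at 0.15–20 μM as the lysis positive control. IC50 given as mean ± SD of three biological replicates.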

Test [1] has as its system HUVEC. The test is described as follows: Cytotoxicity against HUVEC after 24 hrs by MTT assay. The class given is cell-based. The note with it: Homo sapiens. The method, boiled down: (§1)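 Cells seeded at 3 × 10^3 per well and grown 24 h at 37 °C in 5% CO2. Media: HUVEC in 10% FBS/EBM-2 with supplements; HFF-1 in 15% FBS/DMEM; HT-29 and MDA-MB-231 in 10% FBS/DMEM; MM96L in 10% FBS/RPMI with 2 mM L-glutamine and 1 mM pyruvate. Switched to serum-free medium, then paclitaxel 0.00075–10 μM for 24 or 48 h. MTT added 3 h, formazan taken up in DMSO, A600. Triplicate; IC50 from sigmoidal fit.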
(Tetrazolium assays rely on reduction of a dye to a coloured formazan, in cell work by metabolically active cells.)

Test [2] concerns HFF-1. The test is described as follows: Cytotoxicity against human HFF1 after 24 hrs by MTT assay. It is filed as cell-based. To be noted: HFF-1, 24 h. An outline of the steps: as §1
In test [3] the test system is MM96L. As to the kind of experiment: Cytotoxicity against human MM96L after 24 hrs by MTT assay. It is filed as functional, cell-based. An outline of the steps:
as §1

Test [4] relates to MDA-MB-231. The test is described as follows: Cytotoxicity against human MDA-MB-231 after 24 hrs by MTT assay. To be noted: MDA-MB-231, 24 h. The class given is functional, cell-based. An outline of the steps: as §1
Test [5] deals with HT-29. The test is described as follows: Cytotoxicity against human HT-29 after 24 hrs by MTT assay. The note with it: HT-29, 24 h. It is filed as functional, cell-based. The method, boiled down:
as §1

Test [6] deals with HUVEC. As to the kind of experiment: Cytotoxicity against HUVEC after 48 hrs by MTT assay. The class given is cell-based. To be noted: Homo sapiens. The method, boiled down:
as §1

Test [7] deals with HFF-1. As to the kind of experiment: Cytotoxicity against human HFF1 after 48 hrs by MTT assay. It is filed as cell-based. To be noted: HFF-1, 48 h. The method, boiled down: as §1
The subject of test [8] is MM96L. As to the kind of experiment: Cytotoxicity against human MM96L after 48 hrs by MTT assay. It is filed as functional, cell-based. The method, boiled down:
as §1

Test [9] deals with HT-29. The test is described as follows: Cytotoxicity against human HT-29 after 48 hrs by MTT assay. The class given is functional, cell-based. The note with it: HT-29, 48 h. The method, boiled down:
as §1

The test system of test [10] is MDA-MB-231. As to the kind of experiment: cells. To be noted: Homo sapiens, MDA-MB-231, 48 h.

The term IC50 denotes the concentration that inhibits the measured activity by half. `CC[C@H](C)[C@H](NC(=O)CN)C(=O)NCC(=O)N[C@@H](C)C(=O)N[C@H](C(=O)N[C@@H](CC(C)C)C(=O)N[C@@H](CCCCN)C(=O)N[C@H](C(=O)N[C@@H](CC(C)C)C(=O)N[C@H](C(=O)N[C@H](C(=O)NCC(=O)N[C@@H](CC(C)C)C(=O)N1CCC[C@H]1C(=O)N[C@@H](C)C(=O)N[C@@H](CC(C)C)C(=O)N[C@H](C(=O)N[C@@H](CO)C(=O)N[C@@H](Cc1c[nH]c2ccccc12)C(=O)N[C@H](C(=O)N[C@@H](CCCCN)C(=O)N[C@@H](CCCNC(=N)N)C(=O)N[C@@H](CCCCN)C(=O)N[C@@H](CCCNC(=N)N)C(=O)N[C@@H](CCC(N)=O)C(=O)N[C@@H](CCC(N)=O)C(N)=O)[C@@H](C)CC)[C@@H](C)CC)[C@@H](C)O)[C@@H](C)O)C(C)C)C(C)C` [MELITTIN] displayed a concentration for half-maximal inhibition (IC50) with Erythrocyte of 0.96 µM.

Take `CC[C@H](C)[C@@H]1NC(=O)[C@@H]2CCCN2C(=O)[C@H](CC(C)C)NC(=O)CNC(=O)[C@H](CC(N)=O)NC(=O)[C@H](CCCCN)NC(=O)[C@H](Cc2ccc(O)cc2)NC(=O)[C@@H]2CSSC[C@@H]3NC(=O)[C@H](CCCCN)NC(=O)CNC(=O)[C@H](Cc4ccccc4)NC(=O)[C@H](C(C)C)NC(=O)[C@@H]4CSSC[C@H](NC(=O)[C@H](CO)NC(=O)[C@H](CSSC[C@H](NC1=O)C(=O)NCC(=O)N[C@@H](CCC(=O)O)C(=O)N[C@@H]([C@@H](C)O)C(=O)N4)NC(=O)CNC(=O)[C@@H]1CCCN1C(=O)[C@H]([C@@H](C)O)NC(=O)[C@H](CC(N)=O)NC3=O)C(=O)N[C@@H](CCCNC(=N)N)C(=O)N[C@@H](CCCNC(=N)N)C(=O)N1CCC[C@H]1C(=O)N[C@@H]([C@@H](C)CC)C(=O)N2` (cyclo(CGETCVFGKCNTPGCSCRRPICYKNGLPI); disulfide 1-15, 5-17, 10-22): the IC50 with HUVEC [1] is greater than 3 µM; in the test with HFF-1 [2], greater than 3 µM; in the test on MM96L [3], greater than 3 µM; in the test with MDA-MB-231 [4], greater than 10 µM; in the test on HT-29 [5], greater than 10 µM; in the test with Erythrocyte, greater than 10 µM.

For the compound `CC[C@H](C)[C@@H]1NC(=O)[C@@H]2CCCN2C(=O)[C@H](CCCCN)NC(=O)CNC(=O)[C@H](CC(N)=O)NC(=O)[C@H](CCCCN)NC(=O)[C@H](Cc2ccc(O)cc2)NC(=O)[C@H](CS)NC(=O)[C@H](CC(C)C)NC(=O)[C@H](C(C)C)NC(=O)[C@H](CCCNC(=N)N)NC(=O)[C@H](CCCCN)NC(=O)CNC(=O)[C@@H]2CSSC[C@@H]3NC(=O)[C@H]([C@@H](C)O)NC(=O)[C@H](CCC(=O)O)NC(=O)CNC(=O)[C@H](CSSC[C@H](NC(=O)CNC(=O)[C@@H]4CCCN4C(=O)[C@H]([C@@H](C)O)NC(=O)[C@H](Cc4ccc(O)cc4)NC(=O)[C@H](CS)NC(=O)[C@H](CCCCN)NC(=O)CNC(=O)[C@H](CC(C)C)NC(=O)[C@H](CC(C)C)NC3=O)C(=O)N[C@@H]([C@@H](C)O)C(=O)N2)NC1=O` (cyclo(CGETCLLGKCYTPGCTCGKRVLCYKNGKPI); disulfide 1-15, 5-17), the IC50 in the test on HUVEC [1] was found to be 2.8 µM; in the test on HFF-1 [2] it was 1.7 µM; with MM96L [3], 0.93 µM; in the test with MDA-MB-231 [4], 4.4 µM.

As for `CC[C@H](C)[C@@H]1NC(=O)[C@H](Cc2ccc(O)cc2)NC(=O)[C@H](CO)NC(=O)C(N)C(=O)[C@H](CC(N)=O)NC(=O)[C@H](CCCCN)NC(=O)[C@H](CCCCN)NC(=O)[C@@H]2CSSC[C@@H]3NC(=O)[C@H](CCCCN)NC(=O)CNC(=O)[C@H](CCC(N)=O)NC(=O)[C@H](C(C)C)NC(=O)[C@@H]4CSSC[C@H](NC(=O)[C@H]([C@@H](C)O)NC(=O)[C@H](CSSC[C@H](NC1=O)C(=O)NCC(=O)N[C@@H](CCC(=O)O)C(=O)N[C@@H]([C@@H](C)O)C(=O)N4)NC(=O)CNC(=O)[C@@H]1CCCN1C(=O)[C@H]([C@@H](C)O)NC(=O)[C@H](Cc1ccc(O)cc1)NC3=O)C(=O)N[C@@H](CO)C(=O)N[C@@H](Cc1c[nH]c3ccccc13)C(=O)N1CCC[C@H]1C(=O)N[C@@H]([C@@H](C)CC)C(=O)N2` (stereo partly drawn), the IC50 in the test on HUVEC [1] is 1.6 µM; with HFF-1 [2], 2.1 µM; in the test on MM96L [3], 1.3 µM; in the test with MDA-MB-231 [4], 0.95 µM; with HT-29 [5], 5.9 µM; with Erythrocyte, greater than 10 µM.

`CC[C@H](C)[C@@H]1NC(=O)[C@H](C)NC(=O)[C@H](CO)NC(=O)[C@H](CO)NC(=O)[C@H]([C@@H](C)CC)NC(=O)[C@@H]2CSSC[C@@H]3NC(=O)[C@H](C(C)C)NC(=O)[C@H](CCCCN)NC(=O)[C@H](CO)NC(=O)[C@H](CCCCN)NC(=O)[C@@H]4CSSC[C@H](NC(=O)[C@H](CO)NC(=O)[C@H](CCC(=O)O)NC(=O)CNC(=O)[C@H](CSSC[C@H](NC(=O)CNC1=O)C(=O)N[C@@H](CO)C(=O)N4)NC(=O)[C@@H]1CCCN1C(=O)[C@H]([C@@H](C)CC)NC(=O)CNC(=O)[C@H](CC(N)=O)NC(=O)[C@H](CCCNC(=N)N)NC(=O)[C@H](Cc1ccc(O)cc1)NC3=O)C(=O)N[C@@H](C(C)C)C(=O)N[C@@H](Cc1c[nH]c3ccccc13)C(=O)N[C@@H]([C@@H](C)CC)C(=O)N1CCC[C@H]1C(=O)N2` (cyclo(AIGCSCKSKVCYRNGIPCGESCVWIPCISS); disulfide 4-18, 6-22, 11-27): the IC50 is 0.35 µM in the test on HUVEC [1]; 1.3 µM in the test on HFF-1 [2]; 0.65 µM in the test with MM96L [3]; 1.5 µM in the test on MDA-MB-231 [4]; 0.87 µM in the test with HT-29 [5]; 36 µM with Erythrocyte.

For `CC[C@H](C)[C@@H]1NC(=O)[C@@H]2CCCN2C(=O)[C@H](CC(C)C)NC(=O)CNC(=O)[C@H](CC(N)=O)NC(=O)[C@H](CCCCN)NC(=O)[C@H](Cc2ccc(O)cc2)NC(=O)[C@@H]2CSSC[C@@H]3NC(=O)[C@H](CCCCN)NC(=O)CNC(=O)[C@H](CC(C)C)NC(=O)[C@H](CC(C)C)NC(=O)[C@@H]4CSSC[C@H](NC(=O)[C@H](CO)NC(=O)[C@H](CSSC[C@H](NC1=O)C(=O)NCC(=O)N[C@@H](CCC(=O)O)C(=O)N[C@@H]([C@@H](C)O)C(=O)N4)NC(=O)CNC(=O)[C@@H]1CCCN1C(=O)[C@H]([C@@H](C)O)NC(=O)[C@H](Cc1ccc(O)cc1)NC3=O)C(=O)N[C@@H](CCCNC(=N)N)C(=O)N[C@@H](CCCNC(=N)N)C(=O)N1CCC[C@H]1C(=O)N[C@@H](C(C)C)C(=O)N2` (cyclo(CGETCLLGKCYTPGCSCRRPVCYKNGLPI); disulfide 1-15, 5-17, 10-22), the 50% inhibitory concentration (IC50) in the test on HUVEC [1] is 2.6 µM; in the test with HFF-1 [2], 1.9 µM; in the test with MM96L [3], 1.1 µM; in the test on MDA-MB-231 [4], 2.3 µM; with Erythrocyte, greater than 10 µM.

With `CC(=O)O[C@H]1C(=O)[C@@]2(C)[C@H]([C@H](OC(=O)c3ccccc3)[C@]3(O)C[C@H](OC(=O)[C@H](O)[C@@H](NC(=O)c4ccccc4)c4ccccc4)C(C)=C1C3(C)C)[C@]1(OC(C)=O)CO[C@@H]1C[C@@H]2O` [PACLITAXEL], the 50% inhibitory concentration (IC50) with HUVEC [1] is greater than 10 µM; with HFF-1 [2], greater than 10 µM; in the test with MM96L [3], greater than 10 µM; in the test on MDA-MB-231 [4], 0.2 µM; with HT-29 [5], 0.07 µM; in the test on HUVEC [6], greater than 10 µM. Moreover, the half-maximal inhibitory concentration (IC50) was greater than 10 µM in the test on HFF-1 [7], greater than 10 µM with MM96L [8], 0.01 µM in the test with HT-29 [9] and 0.001 µM with MDA-MB-231 [10].
